# Assay results as given in article PMC10205783 (Immuno-Oncology and Technology, 2023).
# What was measured:
# circulating LPA C18:2 [1] = assay: Pharmacodynamics in male CD1 mice: circulating LPA C18:2 after oral dose; type: in vivo
# [2] = Pharmacokinetics in male CD1 mice: plasma exposure after oral gavage; type: in vivo; details: male CD1 mice, 3, 10 and 30 mg/kg oral gavage
# [3] = system: stimulated human primary cells (lung epithelial cells and fibroblasts; lung fibroblasts only; renal epithelial cells with lung fibroblasts); assay: BioMAP Fibrosis phenotypic screening panel; type: cell-based; details: 6 μM, 48 h, TGF-β and TNF-α stimulated co-cultures
# Summary of the method: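 Three co-culture systems of human primary cells: lung epithelial cells with lung fibroblasts, lung fibroblasts alone, renal epithelial cells with lung fibroblasts. Cells stimulated with TGF-β and TNF-α, then exposed 48 h to test compound at 0.24, 1.2 and 6 μM. Biomarkers quantified by ELISA. Significance envelope: 95% CI bounds of historical vehicle controls.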
# [4] = system: bleomycin-induced pulmonary fibrosis; assay: Bleomycin-induced pulmonary fibrosis; type: in vivo, C57BL/6 mice
# Summary of the method: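 Anaesthetised male C57BL/6 mice given intranasal bleomycin (0.6 mg/ml) or saline. Test compound 10 mg/kg or methocel/PBS vehicle by oral gavage twice daily from day 0 for 21 days; body weight monitored. Day 21: terminal plasma; BALF by two ice-cold saline lavages via tracheal cannula, supernatant after centrifugation. LPA species by LC-MS/MS; Mann–Whitney test.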
# 4T1 tumors = assay: 4T1 metastasis assay with resection of the primary tumor; type: in vivo, BALB/c mice
# Summary of the method: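 Female BALB/c mice implanted surgically with 4T1 cells in the mammary fat-pad, n = 12 per group. Primary tumour resected at day 15 and weighed. Test compound 100 mg/kg b.i.d. by oral gavage. Lungs and bone marrow harvested 20 days after resection. Lungs fixed and H&E-stained for metastases. Bone marrow flushed from hind limbs, cultured in complete medium with 6-thioguanine 10 μg/ml, colonies crystal violet-stained.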
# E0771 tumors = assay: E0771 orthotopic breast cancer model; type: in vivo, C57BL/6 mice
# [5] = system: LPA1, LPA2, LPA3, LPA5, S1P1, S1P2, SP3, S1P4 and S1P5; SafetyScreen44 panel; assay: Off-target profiling on lipid receptor panel and SafetyScreen44 panel; type: binding
# [6] = target: 5-hydroxytryptamine 2B (5-HT2B) receptor (Homo sapiens, UniProt P41595); assay: 5-HT2B receptor binding; details: only hit of the panels
# 5-hydroxytryptamine 2B (5-HT2B) receptor, sequence (P41595 whole entry): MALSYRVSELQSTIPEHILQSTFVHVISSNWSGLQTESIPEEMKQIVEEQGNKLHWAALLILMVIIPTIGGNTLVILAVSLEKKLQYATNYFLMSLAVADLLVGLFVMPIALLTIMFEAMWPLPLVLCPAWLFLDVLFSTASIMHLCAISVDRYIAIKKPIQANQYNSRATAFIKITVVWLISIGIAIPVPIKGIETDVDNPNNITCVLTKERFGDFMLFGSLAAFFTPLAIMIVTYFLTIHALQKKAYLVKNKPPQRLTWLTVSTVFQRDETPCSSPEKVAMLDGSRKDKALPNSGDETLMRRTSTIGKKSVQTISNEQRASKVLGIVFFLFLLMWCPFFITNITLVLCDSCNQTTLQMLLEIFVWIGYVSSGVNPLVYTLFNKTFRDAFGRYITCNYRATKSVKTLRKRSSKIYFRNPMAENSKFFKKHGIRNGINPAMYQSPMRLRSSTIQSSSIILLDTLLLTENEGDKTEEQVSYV
# 5-HT2B = 5-HT2B (Homo sapiens, UniProt P41595); assay: 5-HT2B antagonist confirmation; type: biochemical
# 5-HT2B, sequence (P41595 whole entry, species assumed): as the sequence (P41595 whole entry) above
# hERG tail current = hERG tail current (Homo sapiens, UniProt Q12809); assay: GLP hERG assay; type: cell-based
# hERG tail current, sequence (Q12809 whole entry): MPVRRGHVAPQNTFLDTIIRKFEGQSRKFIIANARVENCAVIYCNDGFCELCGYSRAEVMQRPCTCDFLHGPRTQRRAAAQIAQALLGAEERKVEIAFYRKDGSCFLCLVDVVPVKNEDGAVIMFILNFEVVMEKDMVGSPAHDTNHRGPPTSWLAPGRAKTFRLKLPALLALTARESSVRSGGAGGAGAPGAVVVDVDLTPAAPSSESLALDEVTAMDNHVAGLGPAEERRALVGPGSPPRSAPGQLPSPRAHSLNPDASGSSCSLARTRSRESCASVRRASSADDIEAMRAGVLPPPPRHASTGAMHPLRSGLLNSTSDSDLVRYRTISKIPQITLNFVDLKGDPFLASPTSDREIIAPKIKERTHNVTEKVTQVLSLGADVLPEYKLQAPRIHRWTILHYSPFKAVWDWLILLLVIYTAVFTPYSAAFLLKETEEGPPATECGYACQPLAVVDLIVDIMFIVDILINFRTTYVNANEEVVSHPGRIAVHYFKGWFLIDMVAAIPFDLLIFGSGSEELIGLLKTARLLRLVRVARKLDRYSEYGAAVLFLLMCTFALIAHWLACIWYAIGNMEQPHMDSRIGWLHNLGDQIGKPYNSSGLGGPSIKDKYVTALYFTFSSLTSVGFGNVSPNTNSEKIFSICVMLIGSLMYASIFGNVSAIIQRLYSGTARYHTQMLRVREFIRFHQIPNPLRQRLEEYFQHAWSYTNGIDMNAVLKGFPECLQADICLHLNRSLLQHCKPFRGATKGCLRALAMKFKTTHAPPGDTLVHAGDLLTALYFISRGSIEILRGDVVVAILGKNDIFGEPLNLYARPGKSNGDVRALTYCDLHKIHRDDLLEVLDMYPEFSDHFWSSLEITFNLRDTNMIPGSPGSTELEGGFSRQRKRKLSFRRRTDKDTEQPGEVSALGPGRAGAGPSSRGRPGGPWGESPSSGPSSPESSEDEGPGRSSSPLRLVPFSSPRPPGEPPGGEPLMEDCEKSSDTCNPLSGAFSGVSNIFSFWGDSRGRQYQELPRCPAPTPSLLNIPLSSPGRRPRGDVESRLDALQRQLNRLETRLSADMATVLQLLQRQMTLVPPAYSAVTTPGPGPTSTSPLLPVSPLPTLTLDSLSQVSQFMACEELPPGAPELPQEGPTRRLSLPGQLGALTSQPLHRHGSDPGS
# respiratory functions = assay: GLP safety pharmacology, respiratory functions in rats; type: in vivo
# [7] = system: cardiovascular and neurobehavioral functions; assay: GLP safety pharmacology, cardiovascular and neurobehavioral functions in dogs; type: in vivo
# [8] = 4-week GLP toxicology study in rats; type: in vivo
# [9] = 4-week GLP toxicology study in dogs; type: in vivo
# In vitro toxicology = details: based on absence of in vitro toxicology findings
# circulating LPA C18:2 [10] = assay: First-in-human single ascending oral dose study: LPA C18:2 pharmacodynamics; type: in vivo, healthy male volunteers
# [11] = system: tumor-infiltrating lymphocyte (TIL) migration; details: LPA chemorepulsion of T cells; cited from earlier work
# [12] = First-in-human single ascending oral dose study: safety and pharmacokinetics
# [13] = system: bleomycin-induced pulmonary fibrosis; details: mouse; cited from earlier work
# [14] = phase II, IPF patients, cited from earlier work
# [15] = 4T1, 20 days after removal of primary tumor
# [16] = single oral dose, healthy male volunteers
structure (smiles),measurement,setting,value
C[C@H](NC(=O)CCc1nc2cccnc2n1Cc1ccc(OC(F)(F)F)cc1)c1ccc(Cl)cc1 [IOA-289],ED50,"circulating LPA C18:2 [1]; Mus musculus, po, 1 h, read-out: ED50, reduction of circulating LPA C18:2",~3 mg/kg
same,reduction of circulating LPA C18:2,"circulating LPA C18:2 [1]; male CD1 mice, 3, 10 and 30 mg/kg oral gavage",dose-dependent reduction
same,plasma exposure,[2],dose-proportional increase
same,activity of EGFR,[3],significantly decreased
same,activity of MCP-1,[3],significantly decreased
same,activity of collagen III (Col-III),[3],significantly decreased
same,activity of sIL-6,[3],significantly decreased
same,activity of sIL-8,[3],significantly decreased
same,activity of sVEGF,[3],significantly decreased
same,activity of αSMA,[3],significantly decreased
same,LPA C18:2 levels in BALF,"[4]; BLM model, day 21",significantly reduced
same,LPA C18:2 levels in plasma,"[4]; BLM model, day 21",significantly reduced
same,severity of the BLM model followed by body weight,[4]; compared with vehicle treatment,alleviated the severity substantially
same,bone metastases (colony formation assay from bone marrow),4T1 tumors; [15],marked reduction
same,metastatic burden in lungs (histology),4T1 tumors; [15],marked reduction
same,primary tumor growth,"4T1 tumors; 4T1, primary tumor resected at day 15",no effect
same,tumor growth,"E0771 tumors; E0771, 30 mg/kg b.i.d. oral from day 3 to day 40, compared with control group",reduced the tumor growth
same,complete tumor eradication,"E0771 tumors; E0771, n = 10 per group",complete tumor eradication in two mice
same,off-target interactions,[5],no to minimal potential off-target interactions
same,binding to 5-HT2B receptor,[6],sub-micromolar binding
same,IC50,5-HT2B,2500 nM
same,IC50,hERG tail current,1030 nM
same,effects on respiratory functions,respiratory functions,no relevant effects
same,effects on cardiovascular (including QTc changes) and neurobehavioral functions,[7],no relevant effects
same,NOAEL at 4 weeks,"[8]; rat, in vivo, po",300 mg/kg/day
same,main target organs for toxicity,"[8]; rats, all findings reversible","the liver, the bone marrow and the stomach in both sexes and additionally the kidneys, the testes and thyroids in males"
same,NOAEL at 4 weeks,"[9]; dog, in vivo, po",60 mg/kg/day
same,main target organs for toxicity,[9]; dogs,"the gastrointestinal tract, the liver, the bladder and the parotid gland"
same,"risk for genotoxicity, phototoxicity and cytotoxicity",In vitro toxicology,low risk
same,IC50,"circulating LPA C18:2 [10]; Homo sapiens, po, read-out: IC50 on % LPA C18:2 reduction from baseline",0.015 µg/mL
same,circulating levels of LPA C18:2,circulating LPA C18:2 [10]; maximal inhibition at cohorts 4 and 5 dose levels,dose-related decrease
same,time of peak inhibition of LPA C18:2 after dose,circulating LPA C18:2 [10]; single oral dose,1 to 2 h
same,TIL migration in vitro,[11],can rescue
same,Tmax,"[12]; male, human, in vivo, po",1 h
same,maximum plasma concentrations versus dose,"[12]; single ascending oral doses, five cohorts",increased dose proportionally
same,adverse events,[12]; [16],no adverse events reported
same,safety and tolerability,[12]; [16],well tolerated
"CCc1nc2c(C)cc(N3CCN(CC(=O)N4CC(O)C4)CC3)cn2c1N(C)c1nc(-c2ccc(F)cc2)c(C#N)s1 [ziritaxestat, 2-[[2-ethyl-6-[4-[2-(3-hydroxyazetidin-1-yl)-2-oxo-ethyl]piperazin-1-yl]-8-methyl-imidazo[1,2-a]pyridin-3-yl]-methyl-amino]-4-(4-fluorophenyl)thiazole-5-carbonitrile]",efficacy in bleomycin-induced pulmonary fibrosis model,[13],demonstrated efficacy
same,plasma LPA C18:2 levels,[14]; 12 weeks,reducing
same,tolerability,[14]; 12 weeks,well tolerated
same,forced vital capacity,[14]; after 12 weeks of treatment,stabilizing
